# Experimental data gathered from unrelated publications.
# Each line is one published result; the experiments were not run side by side.
# Target: Serine/threonine-protein kinase Sgk1 (SGK1, Homo sapiens, UniProt O00141)
# Sequence (O00141 1-431, as in one of the studies): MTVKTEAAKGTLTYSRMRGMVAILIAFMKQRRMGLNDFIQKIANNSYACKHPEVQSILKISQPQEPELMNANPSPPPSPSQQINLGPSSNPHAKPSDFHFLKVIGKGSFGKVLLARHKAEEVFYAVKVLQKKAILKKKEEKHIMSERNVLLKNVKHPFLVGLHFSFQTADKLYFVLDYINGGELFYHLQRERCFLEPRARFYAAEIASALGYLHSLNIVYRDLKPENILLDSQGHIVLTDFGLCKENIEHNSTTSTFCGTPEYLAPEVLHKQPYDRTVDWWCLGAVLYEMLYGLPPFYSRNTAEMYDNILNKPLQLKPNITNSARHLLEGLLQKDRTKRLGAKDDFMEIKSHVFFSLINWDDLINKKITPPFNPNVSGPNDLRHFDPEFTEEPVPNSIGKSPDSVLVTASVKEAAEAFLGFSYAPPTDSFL
SMILES,assay,conditions,remaining binding [%]
O=C(NCc1ncc(C(F)(F)F)cc1Cl)c1ccc2c(c1)C1(CCS(=O)(=O)CC1)[C@@H](C1CC1)N2S(=O)(=O)c1ccc(F)cc1,"cell-free assay, competition with immobilised ligand",1 µM,77
N[C@H]1CCN(c2nccc(-c3cnn4ncccc34)n2)C1,binding,1 µM,91
COc1cnc(Nc2cccc(S(N)(=O)=O)c2)nc1N1CCN(c2ccccc2)C(=O)C1,"binding, competition with immobilised ligand",1 µM,94
CC(=O)N1CCC(c2ccc(C(=O)NC3=NCCN3)cc2C(F)(F)F)CC1,"cell-free assay, competition with immobilised ligand",1 µM,100
COc1ncc2cc3ccccc3nc2c1C#N,"cell-free assay, competition with immobilised ligand",5 µM,94
CN(C)c1ncc(F)c(-c2cnn3ncccc23)n1,binding,1 µM,79
Nc1ncc2c(n1)-c1c([nH]c3ccc(C#CC4CC4)cc13)CCCC2,"binding, competition with immobilised ligand",1 µM,88
CN(CCCC(F)(F)F)c1nccc(-c2cnn3ncccc23)n1,binding,1 µM,85
O=C(c1ccc(Nc2ncc(Cl)c(-c3cc4ccccc4s3)n2)cc1)N1CCC(N2CCCC2)CC1,"binding, competition with immobilised ligand",1 µM,0.1
c1cnn2ncc(-c3ccnc(N4CCC45COC5)n3)c2c1,binding,1 µM,55
O=C(N[C@H]1CCCCC/C=C\C2C[C@@]2(C(=O)O)NC(=O)[C@@H]2C[C@@H](Oc3ccncc3)CN2C1=O)OC1CCCC1 (stereo partly shown),"binding, competition with immobilised ligand",1 µM,100
CCN1CCN(Cc2ccc(C(=O)Nc3ccc(C)c(Oc4ccc5c(c4)CC(=O)N5)c3)cc2C(F)(F)F)CC1,"binding, competition with immobilised ligand",1 µM,79
CNC(=O)[C@@H]1CC[C@@H](n2c(-c3ccc4cnccc4c3)nc3ccc(C(=O)NCc4cccc(C(N)=O)c4)cc32)C1,"binding, competition with immobilised ligand",1 µM,94
c1cncc(-c2cccc(Nc3nccc(NC4CCCCC4)n3)c2)c1,"binding, competition with immobilised ligand",10 µM,92
CS(=O)(=O)c1cc(C2(NC(=O)c3cncc4c3cnn4-c3ccc(F)cc3)CC2)ccn1,"cell-free assay, competition with immobilised ligand",1 µM,97
C[C@H]1CCN(c2nccc(-c3cnn4ncccc34)n2)C1,binding,1 µM,68
O=C(Nc1c[nH]nc1C(=O)NC1CCNCC1)c1cc(F)cc(F)c1,"binding, competition with immobilised ligand",1 µM,100
O=C(c1ccc(Nc2nccc(-c3cc4ccccc4s3)n2)cc1)N1CCC(N2CCCC2)CC1,"binding, competition with immobilised ligand",1 µM,1.1
CN(C)C(=O)Cn1cc(-c2nc([C@@](C)(c3ccc(-c4cnc(N)nc4)cc3)C3CC3)no2)cn1,"cell-free assay, competition with immobilised ligand",1 µM,91
O=C(NCCCN1CCOCC1)c1ccc(Nc2ncc(Cl)c(-c3ccc(Cl)s3)n2)cc1,"binding, competition with immobilised ligand",1 µM,5.8
CC1=C(C#N)[C@@H](c2ccc3[nH]nc(C)c3c2)C(C#N)=C(c2ccc(Cl)cc2)N1,"cell-free assay, competition with immobilised ligand",1 µM,100
CN(C)c1nccc(-c2cnn3ncccc23)n1,binding,1 µM,69
